Test results as given in ChEMBL document CHEMBL4689842, “EUbOPEN Chemogenomics Library wave 1” (2021).

How the values were obtained:
Type in all cases: toxicity, cell-based
[1] = system: U2OS; assay: Incucyte cell viability with U2OS; settings: human, 10 µM, compound concentration 10 uM; note: filed as whole numbers so only -1 and 0 and 1 occur
[2] = system: Fibroblast; assay: Multiplex assay against human fibroblast
Method in brief: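 Values for tubulin, mitochondrial-mass and membrane-permeability phenotypes are per cents of cells with healthy nuclei. These cells were identified by CellPathfinder machine-learning gating of live cells that had been stained at seeding with Hoechst33342, BioTracker Green Microtubule Cytoskeleton Dye, MitoTracker Red and Annexin V Alexa Fluor 680 and imaged on a CQ1 microscope at 37°C and 5% CO2 after compound addition. The gating first set Hoechst high-intensity objects apart from normal cells, then split normal cells into healthy, pyknosed or fragmented nuclei, and pyknosed cells into mitotic or apoptotic.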

[3] = system: HEK-293T; assay: Incucyte cell viability with HEK293T; settings: human, 10 µM, compound concentration 10 uM; note: filed as whole numbers so only -1 and 0 and 1 occur
[4] = 0 h, replicate number 2, timepoint 0 hours
[5] = 6 h, replicate number 1, timepoint 6 hours
[6] = 12 h, replicate number 1, timepoint 12 hours
[7] = 18 h, replicate number 1, timepoint 18 hours
[8] = 24 h, replicate number 1, timepoint 24 hours
[9] = 12 h, 1 µM, compound concentration 1 uM, replicate 1
[10] = 12 h, 1 µM, compound concentration 1 uM, replicate 2
[11] = 12 h, 10 µM, compound concentration 10 uM, replicate 1
[12] = 12 h, 10 µM, compound concentration 10 uM, replicate 2
[13] = 24 h, 1 µM, compound concentration 1 uM, replicate 1
[14] = 24 h, 1 µM, compound concentration 1 uM, replicate 2
[15] = 24 h, 10 µM, compound concentration 10 uM, replicate 1
[16] = 24 h, 10 µM, compound concentration 10 uM, replicate 2

CC[C@@H]1C(=O)N(C)c2cnc(Nc3ccc(C(=O)NC4CCN(C)CC4)cc3OC)nc2N1C1CCCC1 [BI-2536]
Growth Rate [1, 4]: 0 | Growth Rate [1, 5]: 0 | Growth Rate [1, 6]: 0 | Growth Rate [1, 7]: 0 | Growth Rate ([1]; 18 h, replicate number 2, timepoint 18 hours): 1 | Growth Rate [1, 8]: 0 | Growth Rate ([1]; 24 h, replicate number 2, timepoint 24 hours): 1 | Population Apoptotic (%) [2, 9]: 82% | Population Fragmented Nuclei (%) [2, 9]: 37% | Population Healthy Nuclei (%) [2, 9]: 51% | Population Hoechst High Intensity Objects (%) [2, 9]: 13% | Population Membrane Permeable-Phenotype (%) [2, 9]: 6% | Population Mitotic Cells (%) [2, 9]: 17% | Population Normal (%) [2, 9]: 86% | Population Pyknosed Nuclei (%) [2, 9]: 11% | Population Tubulin-Different-Phenotype (%) [2, 9]: 10% | Total Cell Count [2, 9]: 236 | Population Apoptotic (%) [2, 10]: 100% | Population Fragmented Nuclei (%) [2, 10]: 60% | Population Healthy Nuclei (%) [2, 10]: 35% | Population Hoechst High Intensity Objects (%) [2, 10]: 51% | Population Membrane Permeable-Phenotype (%) [2, 10]: 0% | Population Mitochondria Different-Phenotype (%) [2, 10]: 5% | Population Mitotic Cells (%) [2, 10]: 0% | Population Normal (%) [2, 10]: 48% | Population Pyknosed Nuclei (%) [2, 10]: 4% | Population Tubulin-Different-Phenotype (%) [2, 10]: 0% | Total Cell Count [2, 10]: 98 | Population Fragmented Nuclei (%) [2, 11]: 38% | Population Healthy Nuclei (%) [2, 11]: 50% | Population Hoechst High Intensity Objects (%) [2, 11]: 22% | Population Membrane Permeable-Phenotype (%) [2, 11]: 2% | Population Mitochondria Different-Phenotype (%) [2, 11]: 7% | Population Mitotic Cells (%) [2, 11]: 19% | Population Normal (%) [2, 11]: 77% | Population Pyknosed Nuclei (%) [2, 11]: 11% | Population Tubulin-Different-Phenotype (%) [2, 11]: 31% | Total Cell Count [2, 11]: 347 | Population Apoptotic (%) [2, 12]: 80% | Population Fragmented Nuclei (%) [2, 12]: 50% | Population Healthy Nuclei (%) [2, 12]: 41% | Population Hoechst High Intensity Objects (%) [2, 12]: 26% | Population Membrane Permeable-Phenotype (%) [2, 12]: 3% | Population Mitochondria Different-Phenotype (%) [2, 12]: 25% | Population Mitotic Cells (%) [2, 12]: 20% | Population Normal (%) [2, 12]: 73% | Population Pyknosed Nuclei (%) [2, 12]: 7% | Population Tubulin-Different-Phenotype (%) [2, 12]: 62% | Total Cell Count [2, 12]: 89 | Population Apoptotic (%) [2, 13]: 80% | Population Fragmented Nuclei (%) [2, 13]: 33% | Population Healthy Nuclei (%) [2, 13]: 53% | Population Hoechst High Intensity Objects (%) [2, 13]: 18% | Population Membrane Permeable-Phenotype (%) [2, 13]: 3% | Population Mitochondria Different-Phenotype (%) [2, 13]: 8% | Population Mitotic Cells (%) [2, 13]: 20% | Population Normal (%) [2, 13]: 81% | Population Pyknosed Nuclei (%) [2, 13]: 13% | Population Tubulin-Different-Phenotype (%) [2, 13]: 6% | Total Cell Count [2, 13]: 225 | Population Apoptotic (%) [2, 14]: 100% | Population Fragmented Nuclei (%) [2, 14]: 59% | Population Healthy Nuclei (%) [2, 14]: 38% | Population Hoechst High Intensity Objects (%) [2, 14]: 48% | Population Membrane Permeable-Phenotype (%) [2, 14]: 5% | Population Mitochondria Different-Phenotype (%) [2, 14]: 0% | Population Mitotic Cells (%) [2, 14]: 0% | Population Normal (%) [2, 14]: 51% | Population Pyknosed Nuclei (%) [2, 14]: 2% | Population Tubulin-Different-Phenotype (%) [2, 14]: 11% | Total Cell Count [2, 14]: 92 | Population Apoptotic (%) [2, 15]: 75% | Population Fragmented Nuclei (%) [2, 15]: 35% | Population Healthy Nuclei (%) [2, 15]: 55% | Population Hoechst High Intensity Objects (%) [2, 15]: 36% | Population Membrane Permeable-Phenotype (%) [2, 15]: 1% | Population Mitochondria Different-Phenotype (%) [2, 15]: 21% | Population Mitotic Cells (%) [2, 15]: 25% | Population Normal (%) [2, 15]: 63% | Population Pyknosed Nuclei (%) [2, 15]: 10% | Population Tubulin-Different-Phenotype (%) [2, 15]: 21% | Total Cell Count [2, 15]: 376 | Population Apoptotic (%) [2, 16]: 100% | Population Fragmented Nuclei (%) [2, 16]: 57% | Population Healthy Nuclei (%) [2, 16]: 28% | Population Hoechst High Intensity Objects (%) [2, 16]: 35% | Population Membrane Permeable-Phenotype (%) [2, 16]: 0% | Population Mitochondria Different-Phenotype (%) [2, 16]: 35% | Population Mitotic Cells (%) [2, 16]: 0% | Population Normal (%) [2, 16]: 64% | Population Pyknosed Nuclei (%) [2, 16]: 14% | Population Tubulin-Different-Phenotype (%) [2, 16]: 57% | Total Cell Count [2, 16]: 76 | Growth Rate [3, 4]: 1 | Growth Rate [3, 5]: 0 | Growth Rate [3, 6]: 0 | Growth Rate [3, 7]: 0 | Growth Rate [3, 8]: 0
